Only some compounds are listed: those with a hit (about 1.7% of all), similar ones and a draw of the others.
Cneo AK release: Cryptococcus neoformans cell lysis inducers, primary screen, AK release luminescence, single concentration. C. neoformans lysis, adenylate kinase release luminescence, 4 h; normalised: neutral wells 0, clomiphene wells 100. lysis activity, % at 15 µM. 360,000 compounds, 0.2% hits. AID 651654, 2012;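 active = mean lysis activity across replicates of at least 80%, whatever share of replicates individually reach that level; inactive = mean lysis activity below 80%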
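Test system: log-phase Cryptococcus neoformans yeast cells. Input: 5 × 10^6 yeast cells/mL. Medium: fresh YPD growth medium. Doses: single dose. Incubation: static 4 h at 37 °C with compound, 1 h detection. Measured by: luminescent adenylate kinase detection reagent. Read-out: signal increase indicating cell lysis. Benchmarks: Clomiphene.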
CaV13 ICDI inh: Primary screen for inhibitors of IQ motif and Ca2+-dependent inactivation inhibitor domain binding in CACNA1D, Förster resonance energy transfer in living cells, … | HEK cells, CFP/YFP FRET ICDI-IQ, plate reader, 10 min; percent FRET-ratio fall versus neutral wells | inhibition, % at 12.3 µM | 340,000 compounds, 0.098% hits | AID 743397;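 active = mean replicate inhibition of at least 30% and at least 1% of replicates passing that level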
CFTR F508del cor: F508del CFTR correction, initial screen, CFBE line, single point; CFBE cells, YFP halide quenching; stimulated with forskolin plus potentiator P3; % fluorescence drop versus neutral controls; activity (quench increase), % at 7.58 µM; 350,000 compounds, 0.36% hits;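 active = mean added fluorescence quench of at least 8% versus neutral control, with both replicates also reaching 8%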;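 note: cells transiently co-express mutant CFTR-F508del with the halide-sensitive YFP; corrector assay measuring rescue of mutant channel to the surface after 24 h compound exposure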
rRNA inh HTS: reduced GFP signal of wild-type E. coli, primary screen, bacterial rRNA inhibitor project, GFP/RFP fluorescence, OD600, single point | E. coli WT GFP vs humanized-ribosome RFP mutants, 24 h; stronger effect = lower value; DMSO median 0, no signal -100 | GFP signal change (wild-type ribosome), % (no concentration beside the values) | 350,000 compounds, 1.6% hits | AID 720706, 2013;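 active = significant combined selectivity score with lowered wild-type GFP, culture density cut under 30%, mutant RFP and density less affected; inactive = any of these conditions unmet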
AID977621: growth inhibition of wild-type GFP E. coli, dose response, H69 mutant RFP, cherry-pick | shares compounds with rRNA inh HTS | E. coli wild-type GFP strain growth, fluorescence, 24 h | activity change, negative = inhibition at 50 µM | 1,900 tested, under 10 active | AID 977621, 2014;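 active = Wild-type ribosome reporter drop at least double the humanized mutant ribosome reporter drop, growth loss under a set limit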;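 note: wild-type GFP and H69 mutant RFP strains grown together 50/50 in each well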
Numbers stand for hits.

How did COc1cc(/C=C/c2nc3ccccc3c(=O)n2-c2ccc(O)cc2)ccc1O do in these assays?
Cneo AK release: inactive; CaV13 ICDI inh: inactive; CFTR F508del cor: inactive; rRNA inh HTS: inactive

Results for CC1(C)OC(c2ccccc2)=C/C(=C/C=C2C(=O)NC(=O)NC2=O)O1 ?
CaV13 ICDI inh: inactive; CFTR F508del cor: 14.0; rRNA inh HTS: inactive

How did Clc1cccc(Cl)c1NC1=NCCS1 do in these assays?
Cneo AK release: inactive; CaV13 ICDI inh: inactive; CFTR F508del cor: inactive; rRNA inh HTS: inactive

How did C[C@]12CCC(=O)C=C1CC[C@@H]1C2[C@H](O)C[C@]2(C)C(=O)CCC12 (some centres undefined) do in these assays?
Cneo AK release: inactive; CaV13 ICDI inh: inactive; CFTR F508del cor: inactive; rRNA inh HTS: -25.7

What do the screens show for `CCCCC(=O)N/N=C/c1c(O)n(Cc2ccc(F)cc2)c(=O)[nH]c1=O`?
CaV13 ICDI inh: inactive; CFTR F508del cor: inactive; rRNA inh HTS: -26.6

What do the screens show for `Cc1nc(C)c(C(=O)NN=Cc2ccc(N(CCCl)CCCl)cc2)s1`?
CaV13 ICDI inh: inactive; CFTR F508del cor: 8.7; rRNA inh HTS: inactive

What do the screens show for `CCOC(=O)c1cnc(SCc2ccc(Cl)c(Cl)c2)nc1N1CC1`?
Cneo AK release: inactive; CaV13 ICDI inh: inactive; CFTR F508del cor: inactive; rRNA inh HTS: -7.9

How did O=[N+]([O-])c1ccc(N(CCO)CCO)c2c1no[n+]2[O-] do in these assays?
Cneo AK release: inactive; CaV13 ICDI inh: inactive; CFTR F508del cor: inactive; rRNA inh HTS: inactive

What do the screens show for `NP(=O)(Oc1ccccc1)Oc1ccccc1`?
Cneo AK release: inactive; CaV13 ICDI inh: inactive; CFTR F508del cor: inactive; rRNA inh HTS: inactive

How did C/C=C/c1ccc(C2[C@@H]3CN(C(=O)CN(C)C)C[C@H]2N3)cc1 (some centres undefined) do in these assays?
CFTR F508del cor: inactive; rRNA inh HTS: inactive

Results for O=C1NCN(c2ccccc2)C12CCN(C(c1ccccc1)c1nnnn1Cc1ccccc1)CC2 (centres undefined) ?
Cneo AK release: inactive; CaV13 ICDI inh: inactive; CFTR F508del cor: inactive; rRNA inh HTS: -20.7

What do the screens show for `CC(C)Cc1nc(N2CCNCC2)c(C#N)c2c1CCC2`?
Cneo AK release: inactive; CaV13 ICDI inh: inactive; CFTR F508del cor: inactive; rRNA inh HTS: -20.7; AID977621: inactive

What do the screens show for `CC(C)NC(=O)N1C[C@@H]2C(c3ccccc3)[C@H](C1)N2CC1CC1` (some centres undefined)?
rRNA inh HTS: inactive

How did O=C1NC(=O)C(=Cc2c(Cl)cccc2Cl)C(=O)N1 do in these assays?
CaV13 ICDI inh: inactive; CFTR F508del cor: 8.7; rRNA inh HTS: inactive

How did CC(=O)N1C[C@@H]2C(c3ccc(Br)cc3)[C@H](C1)N2CC1CC1 (some centres undefined) do in these assays?
rRNA inh HTS: inactive

How did O=C(O)[C@H]1[C@H](CO)[C@H]2Cn3c(ccc(-c4ccc(F)cc4)c3=O)[C@@H]1N2CC1CCCCC1 do in these assays?
Cneo AK release: inactive; rRNA inh HTS: inactive

What do the screens show for `CC(=O)N1C[C@@H]2N[C@H](C1)C2c1ccccc1` (some centres undefined)?
rRNA inh HTS: inactive

What do the screens show for `Cc1ccc2c(C)c3ccc4ccccc4c3c[n+]2c1`?
CaV13 ICDI inh: inactive; CFTR F508del cor: 9.2; rRNA inh HTS: inactive

What do the screens show for `COc1ccc(-n2c(/C=C/c3ccc(O)c(O)c3)nc3ccccc3c2=O)cc1`?
Cneo AK release: inactive; CaV13 ICDI inh: inactive; CFTR F508del cor: inactive; rRNA inh HTS: -21.3

What do the screens show for `CCOC(=O)[C@@H]1[C@@H]2NC(=S)N(C)[C@@]1(COCc1ccc(OC)cc1)Oc1ccccc12`?
Cneo AK release: inactive; CFTR F508del cor: inactive

How did CC(C)NC(=O)N1C[C@@H]2C(c3ccc(Br)cc3)[C@H](C1)N2CC1CC1 (some centres undefined) do in these assays?
rRNA inh HTS: inactive

Results for C=Cc1cc(OC)c2c(c1)c(=O)oc1c2cc(OC)c2c(O)ccc(C3OC(C)C(O)C(C)(O)C3O)c21 (centres undefined) ?
CaV13 ICDI inh: inactive; CFTR F508del cor: 17.7; rRNA inh HTS: inactive

How did O=C(O)[C@@H]1[C@@H](CO)[C@@H]2Cn3c(ccc(-c4ccncc4)c3=O)[C@H]1N2C(=O)C1CC1 do in these assays?
rRNA inh HTS: inactive

Results for O=C(NN=Cc1ccc(N(CCCl)CCCl)cc1)c1cccnc1 ?
Cneo AK release: inactive; CaV13 ICDI inh: inactive; CFTR F508del cor: inactive; rRNA inh HTS: inactive

Results for CCN(CC)P(=O)(Oc1ccccc1)Oc1ccccc1 ?
Cneo AK release: inactive; CaV13 ICDI inh: inactive; CFTR F508del cor: inactive; rRNA inh HTS: -31.6

Results for Clc1cc(Cl)cc(NC2=NCCS2)c1 ?
Cneo AK release: inactive; CaV13 ICDI inh: inactive; CFTR F508del cor: inactive; rRNA inh HTS: -25.5

What do the screens show for `COc1ccc(C(CNC(=O)Cc2ccc(Cl)c(Cl)c2)N2CCCCC2)cc1` (centres undefined)?
Cneo AK release: inactive; CaV13 ICDI inh: inactive; CFTR F508del cor: inactive; rRNA inh HTS: inactive

What do the screens show for `NCCc1c(Cc2ccccc2)[nH]c2ccccc12`?
Cneo AK release: inactive; CaV13 ICDI inh: inactive; CFTR F508del cor: inactive; rRNA inh HTS: -19.9

How did COC(=O)[C@@H]1[C@@H](CO)[C@@H]2Cn3c(ccc(/C=C/c4ccccc4)c3=O)[C@H]1N2C(=O)C1CC1 do in these assays?
Cneo AK release: inactive; rRNA inh HTS: inactive

Results for CN1CCN(c2ccc([N+](=O)[O-])c3no[n+]([O-])c23)CC1 ?
Cneo AK release: inactive; CaV13 ICDI inh: inactive; CFTR F508del cor: 18.3; rRNA inh HTS: inactive

Results for CN1C[C@@H]2N[C@H](C1)C2c1ccc(Br)cc1 (some centres undefined) ?
rRNA inh HTS: inactive

How did C=CCN1[C@@H]2CN(C(=O)NC(C)C)C[C@H]1C2c1ccccc1 (some centres undefined) do in these assays?
rRNA inh HTS: inactive

What do the screens show for `CCOC(=O)[C@]12Cc3ccc(C)cc3[C@H]1N(C1CCCCC1)C(=O)c1cc(OC)ccc12`?
CaV13 ICDI inh: inactive; CFTR F508del cor: 20.0; rRNA inh HTS: inactive

How did COc1ccc(-n2nnnc2C(CCSC)N2CCC3(CC2)C(=O)NCN3c2ccccc2)cc1 (centres undefined) do in these assays?
Cneo AK release: inactive; CaV13 ICDI inh: inactive; CFTR F508del cor: inactive; rRNA inh HTS: -21.1
